Published values pooled from the literature.
Each line is one published result; the experiments were not run side by side.
Target: Serine/threonine-protein kinase Nek7 (NEK7, Homo sapiens, UniProt Q8TDX7)

The remaining binding of O=C(c1ccc(Nc2ncc(Cl)c(-c3cc4ccccc4s3)n2)cc1)N1CCC(N2CCCC2)CC1 is reported as 4.5% (binding, competition with immobilised ligand; 1 µM).
Cc1nc(C2CCN(C(=O)c3ccc(OC(F)(F)F)cc3N)CC2)c2ncc(N3CCN(C)CC3)cc2n1 has a remaining binding of 100% (cell-free assay, competition with immobilised ligand; 1 µM).
For CN(C)c1nccc(-c2cnn3ncccc23)n1, the remaining binding was 92% (binding; 1 µM).
O=C(c1ccc(Nc2ncc(Cl)c(-c3ccc(Cl)s3)n2)cc1)N1CCC(N2CCCC2)CC1 gave a remaining binding of 1.4% (binding, competition with immobilised ligand; 1 µM).
With FC(F)(F)Oc1cccc(-c2cnc3ccc(-c4ccncc4)nn23)c1 the remaining binding was 91% (cell-free assay, competition with immobilised ligand; 5 µM).
For CN(C)c1ncc(F)c(-c2cnn3ncccc23)n1, the remaining binding was 95% (binding; 1 µM).
The remaining binding of O=C(NCC1CCOCC1)c1n[nH]cc1NC(=O)c1c(F)cccc1F is reported as 93% (binding, competition with immobilised ligand; 1 µM).
COc1cnc(Nc2cccc(S(N)(=O)=O)c2)nc1N1CCN(c2ccccc2)CC1 gave a remaining binding of 74% (binding, competition with immobilised ligand; 1 µM).
C[C@@H]1CCN(c2nccc(-c3cnn4ncccc34)n2)C1 gave a remaining binding of 89% (binding; 1 µM).
For O=C(Nc1cnc(Oc2ccc(F)cc2)nc1)N1CCc2ncccc2[C@@H]1c1ccc(F)cc1, the remaining binding was 84% (cell-free assay, competition with immobilised ligand; 1 µM).
CN(c1nccc(-c2cnn3ncccc23)n1)C1CC1 gave a remaining binding of 100% (binding; 1 µM).
With CC(=O)C1=C(C)N(c2cccc(C(F)(F)F)c2)C(=O)N[C@@H]1c1ccc(C#N)nc1 the remaining binding was 100% (cell-free assay, competition with immobilised ligand; 1 µM).
c1cncc(-c2cccc(Nc3nccc(NC4CCCCC4)n3)c2)c1 gave a remaining binding of 79% (binding, competition with immobilised ligand; 10 µM).
For COc1ccc2c(c1)O[C@@H](c1ccc(OC)c(OC)c1)C[C@H]2NC(=O)C1(c2ccc3c(c2)OC(F)(F)O3)CC1, the remaining binding was 100% (cell-free assay, competition with immobilised ligand; 1 µM).
The remaining binding of O=C(c1ccc(Nc2nccc(-c3cc4ccccc4s3)n2)cc1)N1CCC(N2CCCC2)CC1 is reported as 79% (binding, competition with immobilised ligand; 1 µM).
For CS(=O)(=O)N1CCCC(NC(=O)[C@H](CCC2CCCCC2)NC(=O)c2ccc(CNc3ncnc4c3nnn4-c3ccccc3)cc2)C1 (some centres unmarked), the remaining binding was 88% (cell-free assay, competition with immobilised ligand; 0.1 µM).
COc1ncc2cc3ccccc3nc2c1C#N gave a remaining binding of 100% (cell-free assay, competition with immobilised ligand; 5 µM).
With F[C@@H]1CCN(c2nccc(-c3cnn4ncccc34)n2)C1 the remaining binding was 100% (binding; 1 µM).
For C=CC(=O)N1CCC(C(=O)NCC(=O)N2CCN(c3nc(-c4cnc(N)nc4C(F)F)nc(N4CCOCC4)n3)CC2)CC1, the remaining binding was 100% (binding, competition with immobilised ligand; 1 µM).
The remaining binding of O=C(NCCCC1CCCCC1)c1ccc(CNC(=O)c2cnn(-c3ccccc3)c2C(F)(F)F)cc1 is reported as 97% (cell-free assay, competition with immobilised ligand; 0.1 µM).
CN(C)c1nccc(-c2cnc3ncccn23)n1 gave a remaining binding of 90% (binding; 1 µM).
CC(=O)N1CCC(c2ccc(C(=O)NC3=NCCN3)cc2C(F)(F)F)CC1 gave a remaining binding of 100% (cell-free assay, competition with immobilised ligand; 1 µM).
The remaining binding of N[C@@H]1CCN(c2nccc(-c3cnn4ncccc34)n2)C1 is reported as 100% (binding; 1 µM).
